Experimental findings from ChEMBL document CHEMBL3351342, “Synthesis and biological evaluation of phenoxyacetic acid derivatives as novel free fatty acid receptor 1 agonists” (Bioorg Med Chem, 2015) are described below.

The target in data set [1] is T1, Free fatty acid receptor 1 (Homo sapiens, UniProt O14842). Kind of data set: Agonist activity at human FFA1 expressed in CHO cells assessed as increase in intracellular Ca2+ concentration by Fluo-4 AM based fluorescence assay. In kind it is functional, cell-based. An outline of the steps:
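CHO cells stably expressing human FFA1 (NM_005303), 30,000 cells/well, cultured overnight at 37 °C in 5% CO2. Loaded with 2.5 µg/mL Fluo-4 AM and 2.5 mmol/L probenecid in HBSS for 90 min at 37 °C, washed, then held 10 min in HBSS with probenecid. Ca2+ rise after adding compound at various concentrations read by fluorimetry. EC50 from curve fitting, mean of three determinations.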

Data set [2] has as its system Mus musculus. Kind of data set: Hypoglycemic effect in ICR mouse assessed as improvement in glucose intolerance at 20 mg/kg, po dosed 30 mins before oral glucose challenge by oral glucose tolerance test. In kind it is functional, organism-based. Also noted: dose 20 mg/kg. An outline of the steps:
(§1)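 Male ICR mice, 10 weeks old, fasted 12 h and randomized (n = 6). Single oral dose of 20 mg/kg as a suspension in 0.5% methylcellulose (1.0 mL/kg), given 30 min before an oral glucose load of 2 g/kg (20% solution). Blood glucose read by test strip at −30, 0, 15, 30, 60 and 120 min. AUC0–120 min calculated; mean ± SEM.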

For data set [3], the target named is T1, Free fatty acid receptor 1. Kind of data set: Agonist activity at human FFA1 expressed in CHO cells assessed as ratio of increase in intracellular Ca2+ concentration in compound treated cells at 100 nM to vehicle-treated cells by Fluo-4 AM based fluorescence assay. In kind it is functional, cell-based. An outline of the steps:
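Same Fluo-4 Ca2+ flux format in CHO cells stably expressing human FFA1. Single screening concentration of 100 nM. Activity expressed as A/B, the Ca2+ increase in compound-treated wells divided by that in vehicle-treated wells. Three independent experiments.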

Data set [4] relates to Mus musculus. The data set is described as follows: Hypoglycemic effect in ICR mouse assessed as reduction in glucose AUC (0 to 120 mins) at 20 mg/kg, po dosed 30 mins before oral glucose challenge by oral glucose tolerance test. The format is functional. The arrangement: scale not given: the % may be the effect or the level left. The method in brief:
as §1

In data set [5] the test system is Mus musculus. Kind of data set: Antihyperglycemic effect in type 2 diabetic C57BL/6 mouse assessed as reduction in blood glucose level at 30 to 100 mg/kg, po. The format is functional, organism-based. An outline of the steps:
(§2)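 Type 2 diabetes model: male C57BL/6 mice on high-fat diet (45% fat) for 4 weeks, STZ 80 mg/kg ip, then high-fat diet for another 4 weeks. Fasting glucose ≥11.1 mmol/L counted as diabetic. Mice fasted 12 h and randomized by weight and glucose (n = 6). Single oral dose of 30–100 mg/kg in 0.5% methylcellulose given 30 min before an oral glucose load of 1 g/kg. Glucose read by strip to 120 min; AUC0–120 min; mean ± SD.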

For data set [6], the system named is Mus musculus. Kind of data set: Antihyperglycemic effect in type 2 diabetic C57BL/6 mouse assessed as reduction in blood glucose level at 60 mg/kg, po administered as single dose. In kind it is functional, organism-based. The arrangement: dose 60 mg/kg. The method in brief:
as §2

Data set [7] in a line: Tmax in Sprague-Dawley rat at 1 mg/kg, po. The format is ADME, organism-based. The arrangement: dose 1 mg/kg, route oral. Conditions: in vivo. An outline of the steps:
(§3)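 Fasted male SD rats (n = 3). Dosed 1 mg/kg iv (0.5 mg/mL, 2 mL/kg) or 1 mg/kg po (1 mg/mL, 1 mL/kg), both in 0.5% methylcellulose. Tail-vein blood in EDTA sampled from 5 min to 36 h. Plasma proteins precipitated with acetonitrile containing internal standard, then analysed by LC-MS/MS. Parameters derived from mean concentrations at each time point.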

A short description of data set [8]: Half life in Sprague-Dawley rat at 1 mg/kg, po. The conditions noted are these: in vivo. The format is ADME, organism-based. The arrangement: dose 1 mg/kg, route oral. The method in brief:
as §3

A short description of data set [9]: Half life in Sprague-Dawley rat at 1 mg/kg, iv. The format is ADME, organism-based. Also noted: dose 1 mg/kg, route intravenous. The conditions noted are these: in vivo. An outline of the steps:
as §3

A short description of data set [10]: Oral bioavailability in Sprague-Dawley rat at 1 mg/kg. The format is ADME, organism-based. Conditions: in vivo. The method in brief:
as §3

A short description of data set [11]: Cmax in Sprague-Dawley rat at 1 mg/kg, po. The format is ADME, organism-based. Also noted: dose 1 mg/kg, route oral. Conditions: in vivo. An outline of the steps: as §3
Data set [12] is described as follows: AUC (0 to 8 hrs) in Sprague-Dawley rat at 1 mg/kg, po. The arrangement: time < 8 hr, dose 1 mg/kg, route oral. The format is ADME, organism-based. The conditions noted are these: plasma. The method in brief:
as §3

Data set [13] in a line: Clearance in Sprague-Dawley rat at 1 mg/kg, iv. In kind it is ADME, organism-based. The arrangement: dose 1 mg/kg, route intravenous. The conditions noted are these: in vivo. The method in brief: as §3
A short description of data set [14]: Volume of distribution in Sprague-Dawley rat at 1 mg/kg, iv. In kind it is ADME, organism-based. Also noted: dose 1 mg/kg, route intravenous. Conditions: in vivo. The method in brief: as §3

Activity calls are given as the source filed them. The rule behind the calls is not given here.

T1 sequence (O14842 whole entry): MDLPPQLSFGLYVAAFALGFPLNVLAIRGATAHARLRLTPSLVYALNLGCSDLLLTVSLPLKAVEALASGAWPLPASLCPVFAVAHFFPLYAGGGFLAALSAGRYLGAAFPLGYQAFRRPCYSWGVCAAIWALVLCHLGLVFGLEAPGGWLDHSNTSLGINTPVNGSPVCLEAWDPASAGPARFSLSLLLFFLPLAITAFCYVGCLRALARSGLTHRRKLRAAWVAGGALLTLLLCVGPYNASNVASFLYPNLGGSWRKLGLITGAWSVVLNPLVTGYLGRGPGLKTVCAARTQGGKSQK

As a reminder, the EC50 is the midpoint of the concentration-response curve. As to `Cc1cc(OCCCS(C)(=O)=O)cc(C)c1-c1cccc(COc2ccc(OCC(=O)O)c(Cl)c2)c1`, the EC50 in data set [1] was determined as 92.6 nM. For the same compound, the result in the data set on Mus musculus [2] was Active. Moreover, in data set [3], the Ratio came out at 6.18.
As to `Cc1cc(OCCCS(C)(=O)=O)cc(C)c1-c1cccc(COc2ccc3c(c2)OC[C@H]3CC(=O)O)c1`, in the data set with Mus musculus [2], the outcome was Active. Besides, the Activity in the data set with Mus musculus [4] came to 29.3%.
`Cc1cc(OCc2cccc(-c3c(C)cc(OCCCS(C)(=O)=O)cc3C)c2)ccc1OCC(=O)O`: the EC50 in data set [1] worked out at 153 nM. In addition, the result in the data set on Mus musculus [2] was Active. In addition, in data set [3], the Ratio amounted to 5.64.
For the compound `Cc1cc(OCc2cccc(-c3c(C)cc(OCCCS(C)(=O)=O)cc3C)c2)cc(C)c1OC(C)(C)C(=O)O`, the Ratio in [3] worked out at 1.6.
With `Cc1cc(OCCCS(C)(=O)=O)cc(C)c1-c1cccc(COc2ccc(OC(C)(C)C(=O)O)c(Cl)c2)c1`, the Ratio in data set [3] amounted to 3.04.
Same read-out and setting: as for `CCC(Oc1ccc(OCc2cccc(-c3c(C)cc(OCCCS(C)(=O)=O)cc3C)c2)cc1)C(=O)O` (configuration not stated), the figure is 3.04.
On to `Cc1cc(OCCCS(C)(=O)=O)cc(C)c1-c1cccc(COc2ccc(OCC(=O)O)cc2)c1`, for which the EC50 in [1] is 121 nM. In addition, the result with Mus musculus [2] was Active. Moreover, the Ratio in data set [3] turned out to be 6.04.
In the case of `Cc1cc(OCCCS(C)(=O)=O)cc(C)c1-c1cccc(COc2ccc(OC(C)(C)C(=O)O)cc2)c1`, in [3], the Ratio came to 2.45.
For `CCc1cc(OCc2cccc(-c3c(C)cc(OCCCS(C)(=O)=O)cc3C)c2)ccc1OCC(=O)O`, the Ratio in data set [3] was 3.19.
On the same count and under the same terms, as for `Cc1cc(OCCCS(C)(=O)=O)cc(C)c1-c1cccc(COc2ccc(OC(C)(C)C(=O)O)c(F)c2)c1`, the figure is 3.06.
Take `Cc1cc(OCCCS(C)(=O)=O)cc(C)c1-c1cccc(COc2ccc(OC(C)C(=O)O)cc2)c1` (configuration not stated): the EC50 in data set [1] came out at 389 nM. Further, the result in the data set with Mus musculus [2] was Active. In addition, the Ratio in data set [3] stood at 4.04.
A word on the Tmax: it is the time at which the peak concentration occurs. Usually half-life stands for the time in which the quantity being followed falls by half. What is called bioavailability is dose-corrected exposure relative to a reference, in per cent. What is called Cmax is the highest concentration seen after dosing. What is called AUC(0-t) is exposure summed from dosing to a finite time, without extrapolation to infinity. As usually defined, the clearance is a measure of how efficiently the substance is removed, as volume per time. As a reminder, the Vd is the apparent volume that relates the amount in the body to the concentration in plasma or blood. As to `Cc1cc(OCCCS(C)(=O)=O)cc(C)c1-c1cccc(COc2ccc(OCC(=O)O)c(F)c2)c1`, the Activity result is “Dose-dependent effect” with Mus musculus [5] and 31% with Mus musculus [4]. The outcome in the data set with Mus musculus [6] and in the data set on Mus musculus [2] was Active. The Tmax in data set [7] amounted to 1 h. Also, in data set [1], the EC50 is 62.3 nM. Also, the half-life in data set [8] was 3.27 h; in [9], 4.15 h. In addition, in [10], the bioavailability came to 63%. The Ratio in data set [3] was found to be 6.42. The same compound yielded a Cmax in data set [11] of 1170 ng/mL. Besides, in [12], the AUC(0-t) at 8 h came to 5340 ng·h/mL. In data set [13], this compound showed a clearance of 1.83 mL/min/kg. The distribution volume (Vd) in data set [14] was found to be 0.26 L/kg.
For the compound `COc1cc(OCc2cccc(-c3c(C)cc(OCCCS(C)(=O)=O)cc3C)c2)ccc1OC(C)(C)C(=O)O`, the Ratio in data set [3] came out at 1.81.
`COc1cc(OCc2cccc(-c3c(C)cc(OCCCS(C)(=O)=O)cc3C)c2)ccc1OCC(=O)O`: the Ratio in [3] was determined as 2.02.
On the same count and under the same terms, as for `CCc1cc(OCc2cccc(-c3c(C)cc(OCCCS(C)(=O)=O)cc3C)c2)ccc1OC(C)(C)C(=O)O`, the figure is 1.48.
